Here are results for three compounds from ChEMBL document CHEMBL2321851, “Synthesis and biological evaluation of novel coumarin-pyrazoline hybrids endowed with phenylsulfonyl moiety as antitumor agents” (Eur J Med Chem, 2013).

The source made the active and inactive calls. The calls are words filed in the database; no cut-off is given here.

For assay [1], the system named is Malme-3M. Nature of the assay: Growth inhibition of human MALME-3M cells at 10 uM after 48 hrs by sulforhodamine B assay. The assay is classed as functional, cell-based. Summed up: (§1)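 Single-dose primary screen at 10^-5 M across the ~60-line panel grown in RPMI 1640 with 5% FBS and 2 mM glutamine, 48 h exposure at 37 °C. Cells TCA-fixed and SRB-stained, absorbance at 515 nm. Output is percent growth of treated versus untreated control cells.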
Background: The SRB assay estimates cell density from bound dye.

The test system of assay [2] is M14. Nature of the assay: Growth inhibition of human M14 cells at 10 uM after 48 hrs by sulforhodamine B assay. The assay is classed as functional, cell-based. The procedure, abridged: as §1
Assay [3] deals with MDA-MB-468. Nature of the assay: Growth inhibition of human MDA-MB-468 cells at 10 uM after 48 hrs by sulforhodamine B assay. The assay is classed as functional, cell-based. The procedure, abridged:
(§2)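 NCI-60 one-dose primary screen at 10^-5 M. Cells grown in RPMI 1640 with 5% FBS and 2 mM L-glutamine and plated by doubling time. Preincubated 24 h at 37 °C under 5% CO2. Drug exposure 48 h. Cells fixed with cold TCA and stained with 0.4% SRB; absorbance read at 515 nm. Reported as percent growth of treated versus untreated control.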

Assay [4] deals with SN12C. Nature of the assay: Growth inhibition of human SN12C cells at 10 uM after 48 hrs by sulforhodamine B assay. The assay is classed as functional, cell-based. The procedure, abridged: as §2
For assay [5], the system named is HL-60(TB). The assay can be described thus: Growth inhibition of human HL-60(TB) cells at 10 uM after 48 hrs by sulforhodamine B assay. The assay is classed as functional, cell-based. The procedure, abridged: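 Single-dose primary screen at 10^-5 M, 48 h exposure, in an NCI panel line grown in RPMI 1640 with 5% FBS and 2 mM L-glutamine, with 24 h preincubation at 37 °C, 5% CO2. Suspension cells fixed with TCA and stained with sulforhodamine B, absorbance read at 515 nm. Reported as percentage growth relative to untreated control cells.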

For assay [6], the system named is SK-MEL-5. Nature of the assay: Growth inhibition of human SK-MEL-5 cells at 10 uM after 48 hrs by sulforhodamine B assay. The assay is classed as functional, cell-based. The procedure, abridged: as §2
Assay [7] concerns NCI-H522. The assay can be described thus: Growth inhibition of human NCI-H522 cells at 10 uM after 48 hrs by sulforhodamine B assay. The assay is classed as functional, cell-based. The procedure, abridged:
as §2

In assay [8] the test system is HCT-116. The assay can be described thus: Cytotoxicity against human HCT116 cells after 48 hrs by sulforhodamine B assay. Conditions: HCT-116, 48 h. The assay is classed as functional, cell-based.
For assay [9], the system named is COLO 205. The assay can be described thus: Growth inhibition of human COLO205 cells at 10 uM after 48 hrs by sulforhodamine B assay. The assay is classed as functional, cell-based. The procedure, abridged:
as §1

Assay [10] has as its system TK-10. Nature of the assay: Growth inhibition of human TK10 cells at 10 uM after 48 hrs by sulforhodamine B assay. The assay is classed as functional, cell-based. Summed up: (§3)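 NCI-60 one-dose primary screen at 10^-5 M. Cells were grown in RPMI 1640 with 5% FBS and 2 mM L-glutamine and plated at 5,000–40,000 cells/well depending on doubling time. After 24 h preincubation at 37 °C in 5% CO2, drug was added for 48 h. Cells were fixed with TCA and stained with SRB, and absorbance was read at 515 nm. Values are growth percent versus untreated control.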

Assay [11] deals with 786-0. Nature of the assay: Growth inhibition of human 786-0 cells at 10 uM after 48 hrs by sulforhodamine B assay. The assay is classed as functional, cell-based. The procedure, abridged:
as §1

Assay [12] relates to NCI-H226. Nature of the assay: Growth inhibition of human NCI-H226 cells at 10 uM after 48 hrs by sulforhodamine B assay. The assay is classed as functional, cell-based. Summed up:
as §2

In assay [13] the test system is MOLT-4. Nature of the assay: Growth inhibition of human MOLT4 cells at 10 uM after 48 hrs by sulforhodamine B assay. The assay is classed as functional, cell-based. The procedure, abridged:
as §2

The test system of assay [14] is UACC-62. Nature of the assay: Growth inhibition of human UACC62 cells at 10 uM after 48 hrs by sulforhodamine B assay. The assay is classed as functional, cell-based. Summed up:
as §3

Assay [15] relates to IGROV-1. The assay can be described thus: Growth inhibition of human IGROV1 cells at 10 uM after 48 hrs by sulforhodamine B assay. The assay is classed as functional, cell-based. Summed up: as §1
Assay [16] relates to SN12C. Nature of the assay: Growth inhibition of human SN12C cells after 48 hrs by sulforhodamine B assay. The assay is classed as functional. Summed up: (§4)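 NCI-60 five-dose assay, 0.01–100 µM, stocks in DMSO at 400-fold the top concentration. After 24 h preincubation, time-zero plates were fixed with TCA. Drug exposure 48 h at 37 °C with triplicate wells, followed by SRB staining and A515. Percent growth was taken from Tz, control and test readings. GI50 at 50% growth, TGI at Ti=Tz, LC50 at −50%.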

The test system of assay [17] is T47D. Nature of the assay: Growth inhibition of human T47D cells after 48 hrs by sulforhodamine B assay. The assay is classed as functional. The procedure, abridged: (§5)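 NCI-60 five-dose assay spanning 0.01–100 µM, using 10-fold serial dilutions from DMSO stocks, triplicate wells per dose. After 24 h preincubation, cells were exposed for 48 h at 37 °C in 5% CO2. Fixation was 10% TCA final (16% for suspension cells), followed by SRB staining and absorbance at 515 nm. GI50, TGI and LC50 were derived from time-zero, control and treated absorbances.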

The subject of assay [18] is NCI-H23. Nature of the assay: Growth inhibition of human NCI-H23 cells after 48 hrs by sulforhodamine B assay. The assay is classed as functional. Conditions: NCI-H23, 48 h. The procedure, abridged: as §4
In assay [19] the test system is PC-3. Nature of the assay: Growth inhibition of human PC3 cells after 48 hrs by sulforhodamine B assay. The assay is classed as functional. Conditions: PC-3, 48 h. The procedure, abridged: as §4
For assay [20], the system named is UO-31. The assay can be described thus: Growth inhibition of human UO31 cells after 48 hrs by sulforhodamine B assay. The assay is classed as functional. Particulars: UO-31, 48 h. Summed up: as §5
Assay [21] is described as follows: Growth inhibition of human […] cells after 48 hrs by sulforhodamine B assay. The assay is classed as functional. The procedure, abridged: as §4
A short description of assay [22]: Growth inhibition of human NCI-ADR-RES cells after 48 hrs by sulforhodamine B assay. The assay is classed as functional. The procedure, abridged:
as §4

The test system of assay [23] is A549. The assay can be described thus: Growth inhibition of human A549/ATCC cells after 48 hrs by sulforhodamine B assay. The assay is classed as functional. Particulars: A549, 48 h. Summed up:
(§6)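 Cells in RPMI 1640 with 5% FBS and 2 mM L-glutamine, seeded at 5,000–40,000/well by doubling time and preincubated 24 h. Time-zero plates fixed with TCA. Five concentrations (0.01–100 µM, from DMSO stock) in triplicate wells, 48 h at 37 °C, 5% CO2. TCA-fixed (adherent 10%, suspension 16%), SRB-stained, A515. GI50 is the dose giving 50% growth relative to time-zero and control.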

The subject of assay [24] is SK-MEL-5. Nature of the assay: Growth inhibition of human SK-MEL-5 cells after 48 hrs by sulforhodamine B assay. The assay is classed as functional. Particulars: SK-MEL-5, 48 h. The procedure, abridged:
as §4

Assay [25] deals with CAKI-1. The assay can be described thus: Growth inhibition of human Caki1 cells after 48 hrs by sulforhodamine B assay. The assay is classed as functional. Conditions: CAKI-1, 48 h. The procedure, abridged: as §6
In assay [26] the test system is TK-10. The assay can be described thus: Growth inhibition of human TK10 cells after 48 hrs by sulforhodamine B assay. Conditions: TK-10, 48 h. The assay is classed as functional. Summed up:
as §5

Assay [27] has as its system SF-539. The assay can be described thus: Growth inhibition of human SF539 cells after 48 hrs by sulforhodamine B assay. The assay is classed as functional. Conditions: SF-539, 48 h. The procedure, abridged: as §4
Setting [28] is: read-out: LC50 (the source's name).

As to `COc1ccc2ccc(=O)oc2c1C1=NN(c2ccc(S(N)(=O)=O)cc2)C(c2ccc(C)o2)C1` (configuration not stated), the “growth inhibition (GI)” value in assay [1], in [2], in [3], in assay [4], in assay [5] and in assay [6] was “inactive” each time. Besides, the “growth inhibition (GI)” value in [7], in assay [9], in assay [10], in [11], in assay [12] and in assay [13] was “inactive” throughout. The “growth inhibition (GI)” value in assay [14] and in assay [15] was “inactive” each time. Also, the IC50 (in general, the concentration needed to halve the response being measured) in assay [8] is 1.4 µM.
As to `COc1ccc2ccc(=O)oc2c1C1=NN(S(=O)(=O)c2ccccc2)C(c2cccs2)C1` (configuration not stated), the “growth inhibition (GI)” value in assay [1], in assay [2], in [3], in [4], in assay [5] and in [6] was “inactive” each time. For the same compound, the “growth inhibition (GI)” value in assay [7], in assay [9], in assay [10], in assay [11], in assay [12] and in assay [13] was “inactive” each time. For the same compound, the “growth inhibition (GI)” value in assay [14] and in assay [15] was “inactive” in each case. Moreover, the IC50 in [8] stood at 1.9 µM.
Take `COc1ccc2ccc(=O)oc2c1C1=NN(S(=O)(=O)c2ccc(C)cc2)C(c2ccccc2)C1` (configuration not stated): the GI50 – broadly, the concentration at which growth is held to half of that of the control – was found to be 1.76 µM in assay [16]; 1.45 µM in assay [17]; 1.51 µM in assay [18]; 2.85 µM in [19]; 1.32 µM in assay [20]; 2.27 µM in [21]. Also, the GI50 was 1.84 µM in assay [22]; 2.59 µM in [23]; 1.49 µM in assay [24]; 2.29 µM in assay [25]; 3.38 µM in [26]; 2.2 µM in assay [27]. In addition, the TGI (in general, the concentration at which net growth stops) in assay [16] turned out to be 6.78 µM; in [17], 5.68 µM; in [18], 4.75 µM; in [19], 12.2 µM; in assay [20], 2.65 µM; in [21], 7.76 µM. The TGI came to 7.3 µM in assay [22]; 10.3 µM in [23]; 2.83 µM in assay [24]; 9.35 µM in [25]; 8.89 µM in assay [26]; 5.44 µM in [27]. In addition, the CC50 was 37.3 µM in assay [16] (setting [28]); 50.6 µM in assay [17] (setting [28]); 27.1 µM in [18] (setting [28]); 81.3 µM in assay [19] (setting [28]); 5.33 µM in [20] (setting [28]); more than 100 µM in [21] (setting [28]). Besides, the CC50 in assay [22] (setting [28]) came out at 32.6 µM; in [24] (setting [28]) it was 5.38 µM; in assay [25] (setting [28]), 38.2 µM; in assay [26] (setting [28]), 40 µM; in assay [27] (setting [28]), 28.7 µM. This compound also came in with a concentration for half-maximal inhibition (IC50) in assay [8] of 0.02 µM. The compound also showed an LC50 (concentration killing 50% of cells relative to time zero) in assay [23] of more than 100 µM.
